Compound activity as filed in PubChem.
Shown are actives, neighbours in structure and some others; about 9.2% of the full set was active somewhere.
ERa SRC1 pot: enhancers of ERα–SRC-1 coactivator binding, primary screen, biochemical, TR-FRET, ERα LBD, low estradiol; Estrogen receptor (Homo sapiens), P03372; TR-FRET ERalpha-LBD/SRC-Cy5 coactivator binding, 2 h; 100 = basal binding, no effect; coactivator binding (% of control), % at 25.6 µM; actives 1.3% (n = 86,000); AID 639, 2007; in the data active = activity above about 200%;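 note: binding measured in presence of low estradiol as agonist stimulus; 0% = peptide alone without receptor and 100% = receptor with peptide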
Target sequence (P03372 whole entry, looked up, the tested form may be a part): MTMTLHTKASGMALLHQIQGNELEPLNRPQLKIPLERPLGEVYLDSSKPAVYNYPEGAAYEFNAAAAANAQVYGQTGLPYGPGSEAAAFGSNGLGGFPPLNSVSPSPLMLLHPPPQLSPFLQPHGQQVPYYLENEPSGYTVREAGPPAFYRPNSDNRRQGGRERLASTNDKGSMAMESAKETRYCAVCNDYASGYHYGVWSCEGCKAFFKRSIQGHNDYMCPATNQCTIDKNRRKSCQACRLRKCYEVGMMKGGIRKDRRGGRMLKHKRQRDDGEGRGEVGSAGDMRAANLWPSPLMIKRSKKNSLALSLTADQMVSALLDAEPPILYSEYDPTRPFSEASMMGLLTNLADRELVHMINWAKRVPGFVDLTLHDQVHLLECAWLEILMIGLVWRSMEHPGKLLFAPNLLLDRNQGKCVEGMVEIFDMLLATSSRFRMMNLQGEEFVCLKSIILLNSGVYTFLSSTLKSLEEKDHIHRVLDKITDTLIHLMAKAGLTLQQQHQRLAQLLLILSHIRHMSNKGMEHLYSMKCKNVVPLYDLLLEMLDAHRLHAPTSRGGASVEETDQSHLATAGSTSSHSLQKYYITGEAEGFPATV
HUVEC prolif 384: inhibitors of HUVEC proliferation, primary screen, cell-based, 384-well | CellTiter-Glo luminescence, 72 h; stronger effect = lower value | viability, % at 10 µM (by protocol) | actives 1.1% (n = 86,000) | AID 648, 2007;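 active = viability at or below 30%; inactive = viability above 30%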;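 note: 100% = median luminescence of DMSO-only cell control wells on each plate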
H69AR inhibit: proliferation blockers of H69AR lung cancer cells, primary screen, cell-based, human, 86K library; H69AR lung tumor viability, ATP luminescence, 72 h; stronger effect = lower value; actives 6% (n = 85,000); AID 598, 2007; viability, % at 10 µM;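 active = viability at or below 40%; inactive = viability above 40%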;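 note: multidrug resistant small cell line overexpressing MRP-1 efflux transporter; 100% = mean luminescence of untreated control wells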
ERa SRC1 inh: ERα–SRC-1 coactivator interaction inhibitors, primary screen, biochemical, TR-FRET, ERα LBD, estradiol-bound. TR-FRET ER-alpha LBD / SRC-1 peptide. inhibition, % at 25.6 µM. actives 1.7% (n = 86,000); in the data active = inhibition above about 50%;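 note: 0% = receptor plus peptide control and 100% = peptide only without receptor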
Fibroblast inh: antiproliferative effect on LL 47 fibroblasts – human, LL 47 cells, CellTiter-Glo luminescence, primary screen. LL 47 human lung fibroblast viability, ATP luminescence; stronger effect = lower value. viability, % at 10 µM. actives 1.1% (n = 85,000);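 active = viability at or below 50% in the single dose screen; inactive = viability above 50%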;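 note: compound exposure lasted 72 h before the ATP readout; 100% = median luminescence of untreated cell-only wells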
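test system = LL 47 human lung fibroblasts | amount = 1,150 fibroblasts seeded per well | medium = 15% FBS in IMEM | times = overnight cell rest, 72 h compound treatment at 37 °C | measured by = CellTiter-Glo luminescence measuring cellular ATP | read-out = viability percentage against median untreated-cell control | benchmarks = cell-only wells, no compound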
ERb SRC1 inh: inhibitors of ERβ-SRC1 coactivator interaction, primary screen, biochemical, TR-FRET, ERβ LBD, SRC-1 peptide; Estrogen receptor beta (Homo sapiens), Q92731; TR-FRET ER-beta LBD / SRC1-Cy5 peptide binding; receptor agonist-loaded with 1 µM estradiol; inhibition, % at 25.6 µM; actives 1.3% (n = 86,000); AID 633, 2007;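 active = compounds whose percent inhibition of the receptor-coactivator binding signal exceeds about 50% in the single-dose screen, limit read from the data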;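 note: 0% = receptor plus peptide wells without compound and 100% = peptide-only wells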
* marks the source's active call; other numbers are inactive results; x = no result shown; [ ] = remark or other dose.

SMILES	ERa SRC1 pot	HUVEC prolif 384	H69AR inhibit	ERa SRC1 inh	Fibroblast inh	ERb SRC1 inh
O=C(CSc1nc2cc(Cl)ccc2s1)c1ccco1	73	91	64	12	94	8
Cc1ccc(NC(=O)C(C)Sc2nnc(-c3cccnc3)n2-c2ccccc2)cc1 (configuration not stated)	100	101	71	7	86	-5
O=C(CSc1nnc(SCC(=O)c2ccco2)s1)c1ccco1	67	101	79	60*	98	53*
CCOCCCN1CN(S(=O)(=O)c2ccc(Cl)cc2)c2nc3ccccc3nc21	96	105	108	-7	110	2
Cc1ccc(-n2ncc3c(=O)[nH]c(SCC(=O)N4CCCC4)nc32)cc1C	115	79	60	0	95	-7
COc1ccc(CN2CCOCC2)cc1	127	96	90	-5	107	-3
O=c1[nH]c2c(cc1CNCCN1CCOCC1)c(-c1cccc(F)c1)nn2-c1ccccc1	104	32	45	0	91	2
O=C(CSc1nc2c([nH]c3ccccc32)c(=O)n1-c1ccccc1)N1CCOCC1	141	99	68	3	96	-5
COc1ccc2nc(-c3ccco3)c(-c3ccco3)nc2c1	12	89	61	97*[fluorescence artefact?]	100	98*[fluorescence artefact?]
O=C(c1ccccc1Nc1ccc(SC(F)F)cc1)N1CCCCC1	91	79	86	-1	85	-1
O=C(O)CCCC(=O)N1CCN(C(c2ccccc2)c2ccccc2)CC1	84	94	95	3	100	4
Cc1c(-c2cccs2)[n+](=O)c2c(n1[O-])CCCCC2	119	102	100	-1	97	-5
CC1CCCN(C(=O)c2ccc(S(=O)(=O)N3CCC(c4nc5ccccc5s4)CC3)cc2)C1 (configuration not stated)	104	89	32*	-2	88	-14
O=C(Nc1sc2c(c1C(=O)NCc1ccco1)CCCC2)c1ccc2c(c1)OCO2	136	89	79	14	109	62*[fluorescence artefact?]
COC(=O)c1sc(NC(=O)C2CCCO2)c(C(=O)OC)c1C (configuration not stated)	119	85	78	-3	101	-7
O=S(=O)(NCc1ccc(Cl)cc1)c1cnc[nH]1	97	93	100	-29	89	-32
NC(=O)c1c(NC(=O)CSc2nnc(-c3ccco3)n2-c2ccccc2)sc2c1CCC2	28	78	67	94*[fluorescence artefact?]	92	82*[fluorescence artefact?]
COc1ccc(CC(=O)Nc2ccc(-c3noc(-c4cc(OC)c(OC)c(OC)c4)n3)cc2)cc1	121	57	21*	34	98	34
O=C1NC(=S)N/C1=C/c1cc([N+](=O)[O-])ccc1O	85	95	94	-5	104	-3
CC(=O)CSc1ncnc2c1oc1ccccc12	108	96	90	5	102	-13
O=C(N/C=N/OCc1ccc(Cl)cc1Cl)NOCc1c(Cl)cccc1Cl	213*	33	11*	26	87	30
Cc1oc2ccccc2c1-c1cn2c(n1)SCC2	84	87	101	0	101	8
CCOc1ccc2c(c1)-c1c(ssc1=S)C(C)(C)N2C	81	77	32*	-2	97	-15
CCC1(C)Cc2c(sc3nc(SC)n(Cc4ccccc4)c(=O)c23)CO1 (configuration not stated)	96	123	97	-6	94	-1
Cc1noc(C)c1CSc1nc2ccccc2c(=O)n1-c1ccccc1	81	61	17*	1	58	0
SMILES	ERa SRC1 pot	HUVEC prolif 384	H69AR inhibit	ERa SRC1 inh	Fibroblast inh	ERb SRC1 inh
O=C(COc1ccc2ccccc2c1Br)Nc1ncn[nH]1	115	92	90	2	99	-4
Cn1c(NCCCO)nc2c1c(=O)n(Cc1ccccc1F)c(=O)n2C	103	105	93	-28	103	-20
COc1cc(CNc2ccc(C)c(C)c2)cc(OC)c1OC	121	56	19*	-9	x	-1
CC(=O)OCCNC(=O)Cn1cnc2c1c(=O)n(C)c(=O)n2C	113	86	99	-3	94	4
CC1=CC(C)=Nc2ccc(C)cc2N1	90	97	18*	0	100	-7
CCOC(=O)CSc1nc(C2CC2)nc2ccccc12	91	90	97	4	88	12
CC(C)OC(=O)C(NC(=O)c1ccccc1)=C1CCCCC1	105	99	101	-3	101	-13
CCC(c1nnnn1CCc1ccccc1)N(Cc1ccco1)Cc1cc2c(C)ccc(C)c2[nH]c1=O (configuration not stated)	96	78	24*	1	87	13
Cc1nc2ccc(NS(=O)(=O)c3c(C)c(C)cc(C)c3C)cc2s1	74	87	16*	-4	96	-1
COc1ccc2c(c1)N(C)C(=O)CC(c1ccccc1)=N2	135	101	101	-18	103	3
Cc1cc(C)c(C)c(S(=O)(=O)NCc2ccc(C(=O)N3CCCCC3)cc2)c1C	103	95	33*	1	99	-3
CCCc1[nH]nc2c1C(c1ccc(OC)c(CSC3=NCCS3)c1)C(C#N)=C(N)O2 (configuration not stated)	93	73	79	7	103	-4
C=CCn1c(=O)c(C(=O)Nc2ccccc2OC)c(O)c2ccccc21	140	104	79	-5	92	-3
CCN(CC)c1ccc(C(=O)n2cnc3ccccc32)cc1	97	75	21*	1	88	3
CCN(CC)CCOc1ccc2c(c1)C(=NO)c1cc(OCCN(CC)CC)ccc1-2	82	12*	50	15	3.0*	19
O=C(CSc1n[nH]c(-c2ccc(S(=O)(=O)N3CCCCC3)cc2)n1)Nc1nccs1	136	80	65	50*	95	21
Cn1c(NC(=O)c2ccco2)cc(=O)n(C)c1=O	115	99	24*	-7	96	-3
COCCNC(=O)C(OC(=O)CC1Sc2ccccc2NC1=O)c1ccccc1 (configuration not stated)	96	91	80	-25	96	-20
COc1ccc(-n2c(N3CCN(C)CC3)nc3sc4c(c3c2=O)CCCCC4)cc1	115	22*	22*	-8	62	-6
